Calls of active or inactive are those of the source. The calls are words filed in the database; no cut-off is given here.
Key:
Tubulin = Tubulin (Bos taurus, UniProt Q6B856+Q862L2+Q862F3); assay: Inhibition of tubulin polymerization in bovine brain by tubulin assembly assay
Outline: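 Purified bovine brain tubulin (10 µM) in glutamate buffer was preincubated with a concentration range of compound at 30 °C, then cooled to 0 °C. GTP was added, the mixture rewarmed to 30 °C and assembly followed by turbidity.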

K562 [1] = assay: Antiproliferative activity against human K562 cell line; format: functional, cell-based
Outline: (§1)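 Exponentially growing cells in RPMI 1640 with 10% fetal calf serum, 2 mM L-glutamine, […], penicillin/streptomycin were exposed to increasing drug concentrations (DMSO stock 1 mg/mL, final DMSO ≤0.01%, matched DMSO controls). Cells counted by Coulter counter after 48 h. IC50 = concentration giving 50% inhibition versus untreated controls. Duplicate cultures per concentration, ≥3 independent experiments, mean ± SE.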

L1210 = assay: Antiproliferative activity against mouse L1210 cell line; format: functional, cell-based; outline: as §1
Tubulin (Bos taurus) = assay: Inhibition of [3H]colchicine binding to tubulin at 1 uM
K562 [2] = assay: Cell cycle arrest in K562 cells at sub-G1 phase cell at 3 nM; format: functional, cell-based; settings: Homo sapiens
Outline: (§2)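 K562 cells cultured with compound at 3 or 10 nM, or at levels giving 50% and 75% growth inhibition, versus untreated cells. Cells (1 × 10⁶) stained with propidium iodide for 30 min. Sub-G1 (DNA-breakage) fraction measured by flow cytometry.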

K562 [3] = assay: Cell cycle arrest in K562 cells at sub-G1 phase cell at 10 nM; format: functional, cell-based; settings: Homo sapiens; outline: as §2
K562 [4] = assay: Induction of apoptosis in K562 cell line; format: functional, Homo sapiens
K562 [5] = assay: Cell cycle arrest in K562 cells at sub-G1 phase cell; format: functional, cell-based; settings: Homo sapiens; outline: as §2
K562 [6] = assay: Cell cycle arrest in K562 cells at G2/M phase; format: functional, cell-based; settings: Homo sapiens
Outline: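 K562 cells cultured 24 h with compound at concentrations giving 25%, 50% and 75% growth inhibition, or without compound. Cells (1 × 10⁶) stained with propidium iodide for 30 min and analysed by flow cytometry for G1, S, G2/M and sub-G1 fractions. DMSO vehicle.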

IC50 (Tubulin) [nM]	IC50 (K562 [1]) [nM]	IC50 (L1210) [nM]	inhibition (Tubulin (Bos taurus)) [%]	SMILES	other results
980	14.7	6.96	68	COc1cc(C(=O)c2cc(-c3ccc(Cl)cc3)sc2N)cc(OC)c1OC	–
–	342	1150	–	COc1cc(C(=O)c2cc(I)sc2N)cc(OC)c1OC	–
1900	3.75	2.52	60	COc1cc(C(=O)c2cc(-c3ccccc3)sc2N)cc(OC)c1OC	Activity (K562 [2]): Active; Activity (K562 [3]): Active; Activity (K562 [4]): 87.5%; Activity (K562 [5]): Active
2200	6.42	18.2	37	COc1cc(C(=O)c2c(N)sc(-c3ccccc3)c2C)cc(OC)c1OC	–
–	8500	6950	–	COc1cc(C(=O)c2c(N)sc(-c3ccccc3)c2-c2ccccc2)cc(OC)c1OC	–
–	85.5	537	–	COc1ccc(C(=O)c2cc(-c3ccccc3)sc2N)cc1OC	–
–	362	337	–	COc1cc(C(=O)c2cc(-c3ccc(Cl)c(Cl)c3)sc2N)cc(OC)c1OC	–
1100	2.82	2.15	82	COc1cc(C(=O)c2cc(-c3ccc(F)cc3)sc2N)cc(OC)c1OC	Activity (K562 [4]): 64.5%; Activity (K562 [6]): Dose-dependent effect; Activity (K562 [5]): Active
–	219	262	–	COc1cc(C(=O)c2c(C)csc2N)cc(OC)c1OC	–
1700	4.47	6.52	64	COc1ccc(-c2cc(C(=O)c3cc(OC)c(OC)c(OC)c3)c(N)s2)cc1	–
–	4670	> 10000	–	COc1ccc(C(=O)c2cc(-c3ccccc3)sc2N)cc1	–
–	1680	4250	–	COc1cc(C(=O)c2cc(Br)sc2N)cc(OC)c1OC	–
–	1100	1650	–	COc1cc(C(=O)c2cc(-c3ccc(OC)c(OC)c3OC)sc2N)cc(OC)c1OC	–
–	> 10000	> 10000	–	COc1cc(C(=O)c2c(-c3ccccc3)csc2N)cc(OC)c1OC	–
1100	4.72	3.52	71	COc1cc(C(=O)c2cc(-c3ccc(C)cc3)sc2N)cc(OC)c1OC	Activity (K562 [4]): 20.5%; Activity (K562 [5]): Active
–	7.75	9	–	COc1ccccc1-c1cc(C(=O)c2cc(OC)c(OC)c(OC)c2)c(N)s1	–
–	790	3900	–	COc1cc(C(=O)c2c(N)sc(C)c2C)cc(OC)c1OC	–
–	70.3	73.7	–	COc1cc(C(=O)c2cc(-c3ccc(C(F)(F)F)cc3)sc2N)cc(OC)c1OC	–
–	9000	> 10000	–	CCc1cc(C(=O)c2cc(OC)c(OC)c(OC)c2)c(N)s1	–
–	1490	1320	–	CCCCCc1cc(C(=O)c2cc(OC)c(OC)c(OC)c2)c(N)s1	–
1700	10.1	20.8	58	COc1cccc(-c2cc(C(=O)c3cc(OC)c(OC)c(OC)c3)c(N)s2)c1	–
–	1270	3150	–	COc1cc(C(=O)c2ccsc2N)cc(OC)c1OC	–

SMILES	IC50 (Tubulin) [nM]	IC50 (K562 [1]) [nM]	IC50 (L1210) [nM]	inhibition (Tubulin (Bos taurus)) [%]	other results
COc1ccc(/C=C\c2cc(OC)c(OC)c(OC)c2)cc1O [COMBRETASTATIN A4]	–	3.6	8.3	–	–
